The source made the active and inactive calls. The rule behind the calls is not given here.
Experiments:
[1] = Effect on fatty acid composition in human myotubes assessed as intracellular TTA level at 10 uM after 96 hrs; format: functional
Summary of the method: (§1)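 Differentiated human myotubes (7 days) treated 96 h with 10 or 30 μM compound or DMSO 0.1% (two controls). Cells washed, harvested, lipids extracted and methylated (methanol, sulfuric acid, 90 °C, 1 h); FA methyl esters quantified by GC with C21:0 internal standard, peaks confirmed by standards and GC/MS; values as mol % of intracellular fatty acids.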

[2] = Effect on fatty acid composition in human myotubes assessed as intracellular dTTA level at 10 uM after 96 hrs; format: functional; summary of the method: as §1
[3] = Effect on fatty acid composition in human myotubes assessed as intracellular SFA level at 10 uM after 96 hrs (Rvb= 36.16%); format: functional; summary of the method: as §1
[4] = Effect on fatty acid composition in human myotubes assessed as intracellular MUFA level at 10 uM after 96 hrs (Rvb= 41.04%); format: functional; summary of the method: as §1
[5] = Effect on fatty acid composition in human myotubes assessed as intracellular PUFA n-3 level at 10 uM after 96 hrs (Rvb= 7.47%); format: functional; summary of the method: as §1
[6] = Effect on fatty acid composition in human myotubes assessed as intracellular PUFA n-6 level at 10 uM after 96 hrs (Rvb= 13.41%); format: functional; summary of the method: as §1
[7] = Effect on fatty acid composition in human myotubes assessed as intracellular PUFA n-9 level at 10 uM after 96 hrs (Rvb= 1.78%); format: functional; summary of the method: as §1
[8] = Effect on fatty acid composition in human myotubes assessed as intracellular TTA level at 30 uM after 96 hrs; format: functional; summary of the method: as §1
[9] = Effect on fatty acid composition in human myotubes assessed as intracellular dTTA level at 30 uM after 96 hrs; format: functional; summary of the method: as §1
[10] = Effect on fatty acid composition in human myotubes assessed as intracellular SFA level at 30 uM after 96 hrs (Rvb= 36.16%); format: functional; summary of the method: as §1
[11] = Effect on fatty acid composition in human myotubes assessed as intracellular MUFA level at 30 uM after 96 hrs (Rvb= 41.04%); format: functional; summary of the method: as §1
[12] = Effect on fatty acid composition in human myotubes assessed as intracellular PUFA n-3 level at 30 uM after 96 hrs (Rvb= […]); format: functional; summary of the method: as §1
[13] = Effect on fatty acid composition in human myotubes assessed as intracellular PUFA n-6 level at 30 uM after 96 hrs (Rvb= 13.41%); format: functional; summary of the method: as §1
[14] = Effect on fatty acid composition in human myotubes assessed as intracellular PUFA n-9 level at 30 uM after 96 hrs (Rvb= 1.78%); format: functional; summary of the method: as §1
[15] = Effect on fatty acid composition in human myotubes assessed as change in intracellular SFA level at 10 uM after 96 hrs relative to DMSO control; format: functional; summary of the method: as §1
[16] = Effect on fatty acid composition in human myotubes assessed as change in intracellular SFA level at 30 uM after 96 hrs relative to DMSO control; format: functional; summary of the method: as §1
[17] = Effect on fatty acid composition in human myotubes assessed as change in intracellular MUFA level at 10 uM after 96 hrs relative to DMSO control; format: functional; summary of the method: as §1
[18] = Effect on fatty acid composition in human myotubes assessed as change in intracellular MUFA level at 30 uM after 96 hrs relative to DMSO control; format: functional; summary of the method: as §1
Homo sapiens [19] = species: Homo sapiens; assay: Induction of fatty acid oxidation in human myotubes using [14C]oleic acid as substrate preincubated for 96 hrs followed by substrate addition incubated for 4 hrs by liquid scintillation analysis; format: functional
Summary of the method: (§2)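 Myotubes differentiated 7 days were pretreated 96 h with 10 or 30 μM compound, 10 nM GW501516 or DMSO 0.1%, then given [1-14C]oleic acid (0.5 μCi/mL, 100 μM) in DPBS with HEPES 10 mM and L-carnitine 1 mM, 4 h at 37 °C. Trapped CO2 and cell-associated label counted by scintillation; uptake = CO2 + CA; Bradford protein; % of DMSO basal; n = 8–15.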

Homo sapiens [20] = species: Homo sapiens; assay: Effect on intracellular [14C]oleic acid uptake in human myotubes at 10 to 30 uM preincubated for 96 hrs followed by substrate addition incubated for 4 hrs by liquid scintillation analysis; format: functional, cell-based; summary of the method: as §2
[21] = Effect on protein level in human myotubes at 10 to 30 uM; format: ADME
[22] = Effect on total fatty acid level in human myotubes assessed as per mg of protein at 10 to 30 uM; format: ADME
[23] = Effect on fatty acid composition in human myotubes assessed as intracellular tTTA level at 10 uM after 96 hrs; format: functional; summary of the method: as §1
[24] = Effect on fatty acid composition in human myotubes assessed as intracellular tTTA level at 30 uM after 96 hrs; format: functional; summary of the method: as §1
[25] = target: T1, Peroxisome proliferator-activated receptor (Homo sapiens) (UniProt P37231+Q07869+Q03181); assay: Agonist activity at PPAR in human myotubes assessed as ANGPTL4 mRNA expression at 30 uM after 96 hrs by qPCR analysis relative to control
Summary of the method: (§3)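 Myotubes from satellite cells of abdominal muscle biopsies of healthy donors, differentiated 7 days, then exposed 96 h to test lipids (30 μM) vs DMSO 0.1%. Total RNA isolated (RIN ≥7), reverse transcribed, real-time PCR with gene-specific primers; expression expressed relative to DMSO control.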

[26] = target: T1, Peroxisome proliferator-activated receptor (Homo sapiens); assay: Agonist activity at PPAR in human myotubes assessed as FABP3 mRNA expression at 30 uM after 96 hrs by qPCR analysis relative to control; summary of the method: as §3
[27] = target: T1, Peroxisome proliferator-activated receptor (Homo sapiens); assay: Agonist activity at PPAR in human myotubes assessed as CD36 mRNA expression at 30 uM after 96 hrs by qPCR analysis relative to control; summary of the method: as §3
[28] = target: T1, Peroxisome proliferator-activated receptor (Homo sapiens); assay: Agonist activity at PPAR in human myotubes assessed as CPT1A mRNA expression at 30 uM after 96 hrs by qPCR analysis relative to control; summary of the method: as §3
[29] = Effect on fatty acid composition in human myotubes assessed as intracellular SFA level at 10 uM after 96 hrs (Rvb= 31.41%); format: functional; summary of the method: as §1
[30] = Effect on fatty acid composition in human myotubes assessed as intracellular MUFA level at 10 uM after 96 hrs (Rvb= 49.95%); format: functional; summary of the method: as §1
[31] = Effect on fatty acid composition in human myotubes assessed as intracellular PUFA n-3 level at 10 uM after 96 hrs (Rvb= 5.16%); format: functional; summary of the method: as §1
[32] = Effect on fatty acid composition in human myotubes assessed as intracellular PUFA n-6 level at 10 uM after 96 hrs (Rvb= 11.46%); format: functional; summary of the method: as §1
[33] = Effect on fatty acid composition in human myotubes assessed as intracellular PUFA n-9 level at 10 uM after 96 hrs (Rvb= 1.89%); format: functional; summary of the method: as §1
[34] = Effect on fatty acid composition in human myotubes assessed as intracellular SFA level at 30 uM after 96 hrs (Rvb= 31.41%); format: functional; summary of the method: as §1
[35] = Effect on fatty acid composition in human myotubes assessed as intracellular MUFA level at 30 uM after 96 hrs (Rvb= 49.95%); format: functional; summary of the method: as §1
[36] = Effect on fatty acid composition in human myotubes assessed as intracellular PUFA n-3 level at 30 uM after 96 hrs (Rvb= 5.16%); format: functional; summary of the method: as §1
[37] = Effect on fatty acid composition in human myotubes assessed as intracellular PUFA n-6 level at 30 uM after 96 hrs (Rvb= 11.46%); format: functional; summary of the method: as §1
[38] = Effect on fatty acid composition in human myotubes assessed as intracellular PUFA n-9 level at 30 uM after 96 hrs (Rvb= 1.89%); format: functional; summary of the method: as §1

Compound	Activity [26]	Activity [27]	Activity [1] [mol%]	Activity [2] [mol%]	Activity [3] [mol%]	Activity [4] [mol%]	Activity [5] [mol%]	Activity [6] [mol%]	Activity [7] [mol%]	Activity [8] [mol%]	Activity [9] [mol%]	Activity [10] [mol%]	Activity [11] [mol%]	Activity [15] [%]	Activity [16] [%]	Activity [17] [%]	Activity [18] [%]	Activity (Homo sapiens [20])	Activity [21]	Activity [22]	other results
CCCCCCCCCCCCCCSCC(=O)OC[C@@H](O)COP(=O)([O-])OCC[N+](C)(C)C	–	–	7.99	0.76	30.15	37.12	7.68	13.96	2.21	19.51	0.91	23.57	33.15	-16.3	-34.6	-9.6	-19.3	inactive	Non-toxic	Non-toxic	Activity [12]: 7.56 mol%; Activity [13]: 13.2 mol%; Activity [14]: 1.97 mol%; Activity (Homo sapiens [19]): Dose-dependent effect
CCCCCCC#CCCCCCCSCC(=O)O	Active	Active	0.06	–	38.85	36.3	8.41	13.93	1.32	0.32	–	36.3	32.32	2.2	0.7	-11.6	-21.3	inactive	Non-toxic	Non-toxic	Activity [23]: 3.01 mol%; Activity [24]: 11.34 mol%; Activity [12]: 7.09 mol%; Activity [13]: 11.63 mol%; Activity [14]: 0.87 mol%; fold change (FC) [25]: 35; fold change (FC) [28]: < 10
CCCCCCCCCCCCCCSCC(=O)OC[C@H](COP(=O)([O-])OCC[N+](C)(C)C)OC(=O)CSCCCCCCCCCCCCCC [PHOSPHATIDYLCHOLINE]	inactive	inactive	5.5	0.17	35.14	37.48	6.98	12.71	1.88	5.9	0.34	31.79	39.28	-2.5	-11.8	-8.8	-4.4	inactive	Non-toxic	Non-toxic	Activity [12]: 7.3 mol%; Activity [13]: 13.31 mol%; Activity [14]: 1.95 mol%; Activity [25]: inactive; Activity [28]: inactive
CCCCCC/C=C\CCCCCCSCC(=O)OC[C@H](COP(=O)([O-])OCC[N+](C)(C)C)OC(=O)CSCCCCCC/C=C\CCCCCC	Active	Active	0.01	1.87	–	–	–	–	–	0.4	6.08	–	–	2.7	4.5	-3.6	-13.1	inactive	Non-toxic	Non-toxic	Activity [29]: 32.26 mol%; Activity [30]: 48.17 mol%; Activity [31]: 4.74 mol%; Activity [32]: 11.29 mol%; Activity [33]: 1.53 mol%; Activity [34]: 32.82 mol%; Activity [35]: 43.41 mol%; Activity [36]: 4.63 mol%; Activity [37]: 11.45 mol%; Activity [38]: 1.42 mol%; Activity [25]: Active; Activity [28]: Active

Now from value to molecule, other results behind:

Activity [26]	Activity [27]	Compound	Activity [1] [mol%]	Activity [2] [mol%]	Activity [3] [mol%]	Activity [4] [mol%]	Activity [5] [mol%]	Activity [6] [mol%]	Activity [7] [mol%]	Activity [8] [mol%]	Activity [9] [mol%]	Activity [10] [mol%]	Activity [11] [mol%]	Activity [15] [%]	Activity [16] [%]	Activity [17] [%]	Activity [18] [%]	Activity (Homo sapiens [20])	Activity [21]	Activity [22]	other results
Active	Active	CCCCCCC#CCCCCCCSCC(=O)OC[C@@H](O)COP(=O)([O-])OCC[N+](C)(C)C	0.43	–	–	–	–	–	–	1.02	–	–	–	0.7	4.5	-21.3	-13.1	inactive	Non-toxic	Non-toxic	Activity [23]: 2.16 mol%; Activity [24]: 4.15 mol%; Activity [29]: 32.02 mol%; Activity [30]: 46.19 mol%; Activity [31]: 5.18 mol%; Activity [32]: 12.4 mol%; Activity [33]: 1.48 mol%; Activity [34]: 33.52 mol%; Activity [35]: 40.64 mol%; Activity [36]: 5.68 mol%; Activity [37]: 13.42 mol%; Activity [38]: 1.41 mol%; Activity (Homo sapiens [19]): Dose-dependent effect; fold change (FC) [25]: 25; fold change (FC) [28]: < 7
Active	Active	CCCCCCCCCCCCCCSCC(=O)OC[C@@H](O)CO	7.17	0.49	29.36	38.46	8.42	14.15	1.81	20.04	0.91	22.3	33.11	-18.5	-38.1	-6.4	-19.4	inactive	Non-toxic	Non-toxic	Activity [12]: 8.21 mol%; Activity [13]: 13.63 mol%; Activity [14]: 1.68 mol%; Activity (Homo sapiens [19]): Dose-dependent effect; Activity [25]: Active; Activity [28]: Active

Source: ChEMBL document CHEMBL3763093, “The molecular structure of thio-ether fatty acids influences PPAR-dependent regulation of lipid metabolism” (Bioorg Med Chem, 2016)
